An excerpt weighted towards active compounds, which were near 1.5% of everything screened.
Cneo AK release – Cryptococcus neoformans cell lysis inducers, primary screen, AK release luminescence, single concentration. lysis activity, % at 15 µM. C. neoformans lysis, adenylate kinase release luminescence, 4 h; normalised: neutral wells 0, clomiphene wells 100. hit rate 0.2% among 360,000;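 active = mean lysis activity across replicates of at least 80%, whatever share of replicates individually reach that level; inactive = mean lysis activity below 80%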
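Assay system: C. neoformans cells. Amount: yeast cell density of 5 × 10^6 cells/mL. Technique: AK luminescence. Buffer or medium: YPD. Times: static 4 h at 37 °C with compound, 1 h detection. Dosing: single-point compound dose. Read-out: lysis from increased AK signal.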
PGC1a acetyl inh – inhibitors of PGC1a acetylation signal, primary screen, cell-based, U2OS, AlphaScreen, inhibitor mode; AlphaScreen anti-acetyl-lysine; with virally co-expressed GCN5 acetyltransferase; inhibition, % at 15.6 µM; hit rate 0.17% among 350,000; AID 651687, 2012;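 active = every replicate shows inhibition of at least 40%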;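 note: 0% = neutral control wells and 100% = positive control wells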
MITF act – activators of MITF-driven TRPM1 promoter reporter, primary screen, cell-based, SK-MEL-5, luciferase, single point; activation, % at 12.5 µM; SK-MEL-5 TRPM1-promoter luciferase, 24 h; % of positive control, neutral wells = 0; hit rate 0.75% among 300,000;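 active = mean activation of at least 80% with every replicate also reaching 80%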;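 note: 0% = neutral control wells and 100% = parthenolide positive control wells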
Wnt act – Wnt/beta-catenin pathway activators, primary screen, cell-based, plate reader, single point; activation, % at 9.35 µM; hit rate 1.2% among 300,000; AID 743398, 2014; Wnt/beta-catenin reporter cell assay, activator; in the data active = activation above about 30%, passing the limit was not always enough;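 note: 0% = neutral control wells and 100% = positive control wells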
The depositor's hits bear a star.

`O=C(N/N=C/c1cccc([N+](=O)[O-])c1)c1ccc2c(c1)OCCO2` gave Cneo AK release -3, PGC1a acetyl inh -1 and Wnt act 40*.
`Cc1ccc2nc(-c3ccc(NC(=S)NCCC(C)C)cc3)sc2c1` gave Cneo AK release -8, PGC1a acetyl inh 3, MITF act 30 and Wnt act 49*.
`Cc1ccc(OCC(=O)Nc2ccc3c(c2)CCC3)c([N+](=O)[O-])n1` gave Cneo AK release 0, PGC1a acetyl inh 1, MITF act 79 and Wnt act -3.
`COc1ccc(-c2csc(NC(C)=O)n2)cc1OC` gave Cneo AK release 1, PGC1a acetyl inh -3 and Wnt act 6.
COc1ccc(NC(=O)/C=C/c2ccco2)cn1 was read as Cneo AK release -2, PGC1a acetyl inh 0, MITF act 118* and Wnt act inconclusive.
O=C(Nc1ccc2c(c1)[C@@H]1C[C@H](CC(=O)N3CCOCC3)O[C@H](CO)[C@@H]1O2)C1CCC1 was read as Cneo AK release 6 and PGC1a acetyl inh 5.
For COc1ccccc1C(=O)Nc1cccc(NC(C)=O)c1 the results were Cneo AK release -2, PGC1a acetyl inh 4 and MITF act -8.
Screening Cn1c(-c2ccc([N+](=O)[O-])cc2)nc2ccccc21 returned Cneo AK release -8, PGC1a acetyl inh 28, MITF act 34 and Wnt act 32*.
`CN1[C@H](C(=O)N2CCc3ccccc3C2)[C@@H](CO)[C@@H]2Cn3c(ccc(-c4cccnc4)c3=O)[C@@H]21` gave Cneo AK release 104*.
Screening Cc1ccc(/C(N)=N/OC(=O)c2cccs2)cc1 returned Cneo AK release -5, PGC1a acetyl inh 9, MITF act 17 and Wnt act 54*.
COc1ccc(S(=O)(=O)N2CCOCC2)cc1NC(=O)c1ccc2c(c1)OCCO2 was read as Cneo AK release 7, PGC1a acetyl inh -8, MITF act -2 and Wnt act 40*.
CN1C(=O)c2cc(NC(=O)c3ccccc3Cl)ccc2OC[C@H]2O[C@@H](CC(=O)O)CC[C@@H]21 was read as Cneo AK release -2 and PGC1a acetyl inh 4.
For C[C@@H]1CCCCO[C@H](CN(C)Cc2ccc3c(c2)OCO3)[C@H](C)CN([C@@H](C)CO)C(=O)c2cc(NS(=O)(=O)c3ccc(F)cc3)ccc2O1 the results were Cneo AK release 32 and PGC1a acetyl inh -5.
Screening CCOCCCNc1nc2c(c(=O)n(C)c(=O)n2C)n1CCCc1ccccc1 returned Cneo AK release -2, PGC1a acetyl inh 40*, MITF act 0 and Wnt act 0.
For COc1ccc(-c2noc(-c3ccccc3Cl)n2)cc1OC the results were Cneo AK release -1, PGC1a acetyl inh -10, MITF act 86* and Wnt act 0.
For COc1ccc(NC(=O)N(C)C[C@H]2Oc3ccc(NC(=O)C4CCCCC4)cc3CC(=O)N([C@@H](C)CO)C[C@H]2C)cc1 the results were Cneo AK release 0 and PGC1a acetyl inh 0.
`O=C(c1ccccc1Cl)N1CCN(S(=O)(=O)c2cccs2)CC1` gave Cneo AK release 2, PGC1a acetyl inh -3, MITF act 0 and Wnt act 0.
CC(=O)N1N=C(c2ccccc2)CC1c1ccc(F)cc1 (configuration not stated) was read as Cneo AK release 5, PGC1a acetyl inh -9 and Wnt act -1.
Screening Cc1oc(C(=O)O)cc1COc1ccc2c3c(c(=O)oc2c1C)CCC3 returned Cneo AK release 0, PGC1a acetyl inh 25 and Wnt act -7.
CCON1C(=O)C(C)(C)N(OCC)C(=O)C1(C)C was read as MITF act -9 and Wnt act 43*.
`C[C@@H]1CN([C@@H](C)CO)C(=O)Cc2cc(NS(=O)(=O)c3cn(C)cn3)ccc2O[C@@H]1CN(C)S(=O)(=O)c1ccccc1` gave Cneo AK release 3 and PGC1a acetyl inh -5.
COc1ccc(CN(C)C[C@H]2OCCCC[C@@H](C)Oc3ccc(NC(=O)CCC(F)(F)F)cc3C(=O)N([C@@H](C)CO)C[C@H]2C)cc1 was read as Cneo AK release -3 and PGC1a acetyl inh 0.
For CCCN1[C@H](C(=O)N2CCCCC2)[C@@H](CO)[C@@H]2Cn3c(cccc3=O)[C@@H]21 the results were Cneo AK release 0 and PGC1a acetyl inh 0.
For CC(C(=O)N1CCOCCOCCOCCOCCOCC1)N1C(=O)c2ccccc2C1=O (configuration not stated) the results were MITF act 3 and Wnt act -1.
`C[C@@H]1CN([C@H](C)CO)C(=O)c2cc(-c3ccc(F)cc3)cnc2O[C@H]1CN(C)C(=O)C1CCC1` gave Cneo AK release 0 and PGC1a acetyl inh 10.
O=C(Nc1ccccn1)c1ccc(NC(=O)c2ccco2)cc1 was read as Cneo AK release -4, PGC1a acetyl inh -2 and MITF act 86*.
CN1CCCC1CCNc1ccc2oc3ccccc3c(=O)c2c1 (configuration not stated) was read as Wnt act 3.
Screening O=c1c2ccccc2oc2ccc(NCCCN3CCOCC3)cc12 returned Cneo AK release -7, PGC1a acetyl inh 4, MITF act 137* and Wnt act 26.
`Cc1sc2ncnc(Nc3ccc(O)cc3)c2c1C` gave Cneo AK release 0, PGC1a acetyl inh 0, MITF act 4 and Wnt act 38*.
`CCS(=O)(=O)N1CCCCN2[C@H](C1)[C@@H](c1ccc(-c3ccc(C#N)cc3)cc1)[C@@H]2CO` gave Cneo AK release 91* and PGC1a acetyl inh 9.
`O=C(Nc1nccs1)c1ccc(-c2ccc(F)cc2)o1` gave PGC1a acetyl inh -5, MITF act 142* and Wnt act 37*.
Screening NCC[C@@H]1CC[C@@H](NS(=O)(=O)Cc2ccccc2)[C@H](CO)O1 returned Cneo AK release 56 and PGC1a acetyl inh -7.
`Cc1nnc(NC(=O)CSc2ncc(-c3ccccc3)[nH]2)s1` gave Cneo AK release -4, PGC1a acetyl inh 88*, MITF act 7 and Wnt act -1.
Cc1ccc(NC(=O)c2nnn(-c3ccc4c(c3)OCCO4)c2N)cc1 was read as Cneo AK release -7, PGC1a acetyl inh -10, MITF act 99* and Wnt act 15.
Screening CCCC(=O)c1ccc(N2CCC(C)CC2)c(F)c1 returned MITF act 69 and Wnt act 52*.

Source: PubChem
